The entries come from a sample that favours hits as a whole.
PGC1a acetyl up: compounds raising PGC1a acetylation signal, primary screen, PGC1a modulator project, cell-based, U2OS, AlphaScreen, signal-increasing mode | 350,000 compounds, 0.21% hits | overnight | activation, % at 15.6 µM;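 active = every replicate reaching activation of at least 50%, whatever the mean replicate activation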;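 note: hits raise the AlphaScreen acetylation signal above neutral controls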
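Test system: U2OS cells expressing flag-PGC1a plus GCN5; Amount: 7000 U2OS cells per well; Compound: single test concentration per compound; Incubation: compound overnight at 37 °C, each detection step 1 h RT; Signal: AlphaScreen lysate read.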
An asterisk follows results filed as active.

SMILES	PGC1a acetyl up
COC1=CC(=O)C=C(OC)C1=O	106.9*
O=C(Cn1ncc(Cl)c(Cl)c1=O)NCC1CCCCC1	151.0*
C[C@H](CO)N1C[C@H](C)[C@H](CN(C)S(C)(=O)=O)Oc2ncc(-c3cc4ccccc4o3)cc2C1=O	-46.9
O=C(OCc1nc2ccsc2c(=O)[nH]1)c1cccc(S(=O)(=O)N2CCOCC2)c1	-41.7
CCc1ccc(C(=O)Nc2cccnc2Oc2ccc(Cl)cc2)cc1	-86.9
O=C(CN1CCC(n2nnc3cc(F)ccc32)CC1)Nc1ccc2c(c1)CCC2	103.3*
COc1ccccc1Nc1nc(NCCC(C)C)nc(N)c1[N+](=O)[O-]	-46.6
CCn1c(Cl)c(C=O)s/c1=N\S(=O)(=O)c1ccccc1	-78.1
C[C@H](CO)N1C[C@H](C)[C@@H](CN(C)C(=O)c2ccccn2)Oc2ncc(-c3cccc(C#N)c3)cc2C1=O	-57.5
NC1=C(Br)C(=O)c2ncccc2C1=O	-87.1
CCOC(=O)C1=C(Nc2ccccc2)OCC1=O	-46.5
CCCS(=O)(=O)c1nnnn1-c1cccc(OC)c1	72.8*
CS(=O)(=O)c1nc(-c2ccccc2)cc(C(F)(F)F)n1	-64.3
CCCN(C)C[C@H]1Oc2cc(C#Cc3ccc(OC)cc3)ccc2S(=O)(=O)N([C@@H](C)CO)C[C@H]1C	-48.6
C[C@@H]1CN([C@H](C)CO)C(=O)c2cc(C#CC(C)(C)O)cnc2O[C@H]1CN(C)C(=O)c1ccccc1F	-50.4
O=C(Cc1ccccn1)NCC[C@@H]1CC[C@H](NC(=O)Nc2ccc(C(F)(F)F)cc2)[C@H](CO)O1	-77.9
CCOc1nc(NC(=O)NS(=O)(=O)c2ccccc2F)nc(-c2ccccc2)n1	-49.9
CC(C)(O)c1cc(=O)sc2nc3ccccc3n12	-49.6
CSc1nc2c(c(=O)[nH]c(=O)n2C)n1Cc1ccccc1	-43.1
Cc1cc(N2CCN(C)CC2)nc(=S)[nH]1	-53.1
Cc1cc(C)c2oc(C(=O)N(Cc3ccccc3)c3ccccn3)cc(=O)c2c1	-46.3
O=C(Nc1ccc(N2CCN(C(=O)c3ccccc3)CC2)cc1)c1ccc([N+](=O)[O-])o1	121.9*
CCOC(=O)C1(Cc2cccc(F)c2)CCN(Cc2c(C)nn(CC)c2C)CC1	-48.5
COc1ccc(OC)c(-n2c(-c3ccc(C)cc3)n[nH]c2=S)c1	69.8*
Cc1ccccc1Cn1nc(C)c(NC(=O)c2cc(-c3cccs3)on2)c1C	-47.2
SMILES	PGC1a acetyl up
COC(=O)c1cccc2c1-c1ccccc1/C2=N/O	-75.4
COc1cccc(CN2C[C@@H]3N[C@H](C2)C3c2ccc(-c3ccccc3OC)cc2)c1 (some centres not stated)	57.9*
O=C(NC[C@@H]1N[C@@H](CO)[C@H]1c1ccc(C2=CCCCC2)cc1)c1ccc(F)cc1	65.5*
O=c1c(Cl)c(Cl)cnn1Cc1nnc(-c2ccc(Cl)cc2)o1	72.9*
Cc1ccccc1CS(=O)(=O)c1nnc([C@H](CC(C)C)NC(=O)OC(C)(C)C)o1	74.5*
CCCCn1c(=NC(=O)c2cccnc2)c(C(=O)OCC)cc2c(=O)n3ccccc3nc21	115.1*
C[C@H]1CN([C@@H](C)CO)C(=O)CCCn2nncc2CO[C@@H]1CN(C)C(=O)Nc1ccc2c(c1)OCO2	-49.0
CC(=O)c1ccc(NC(=O)c2ccc([N+](=O)[O-])o2)cc1	101.5*
Cc1cccc(COc2ccc(/C=C3/C(=O)N(C)C(=S)N3C)cc2)c1	-70.6
Cc1cc(Cl)ccc1OCC(=O)Nc1cccc(S(=O)(=O)NC2=NCCCCC2)c1	-41.0
C=C1C(=O)O[C@H]2[C@@H]1CC/C(CO)=C\CC[C@@]1(C)O[C@@H]21	61.1*
COCCNC(=O)/C(C#N)=C/C=C/c1ccccc1[N+](=O)[O-]	104.1*
Cc1cc(NS(=O)(=O)c2ccc(NC(=O)CCCOc3ccccc3)cc2)no1	51.9*
O=C(Nc1cccc(F)c1)N1C[C@@H]2N[C@H](C1)C2c1ccc(-c2ccc(F)cc2)cc1 (some centres not stated)	73.3*
Cc1noc(C)c1NC(=O)Nc1ccc2c(c1)C(=O)N([C@@H](C)CO)C[C@@H](C)[C@@H](CN(C)CC1CCCCC1)OCCCC[C@H](C)O2	-55.2
O=C1CC(Sc2nnc(-c3ccccc3O)o2)C(=O)N1c1ccccc1 (configuration not stated)	86.4*
O=C(CSc1nnnn1-c1ccc(F)cc1)NNC(=O)c1ccco1	-43.7
COc1ccc(S(=O)(=O)N2CC[C@@H]3[C@H](CO)Nc4ccc(-c5ccccc5F)cc4[C@@H]32)cc1	50.7*
C[C@@H]1CN([C@@H](C)CO)C(=O)c2cc(C#CCN(C)C)cnc2O[C@@H]1CN(C)S(=O)(=O)c1cn(C)cn1	-67.7
CCCNC(=O)[C@H]1[C@H](CO)[C@H]2Cn3c(ccc(-c4ccccc4)c3=O)[C@H]2N1C(=O)C1CC1	-40.8
O=C(OCc1nc(-c2ccccc2)oc1COC(=O)c1ccco1)c1ccco1	-44.0
CCC(C)NC(=O)c1ccc2c(SCC(=O)O)c3c(nc2c1)CCCC3 (configuration not stated)	-41.0
O=c1[nH]c(/C=C/c2ccc([N+](=O)[O-])cc2)c([N+](=O)[O-])c(=O)[nH]1	-42.8
CCOC(=O)c1c(CN2CCN(CC#N)CC2)n(C)c2cc(Br)c(OC)cc12	68.5*
O=C(Nc1nc2ccccc2[nH]1)c1ccc(Cl)c(S(=O)(=O)N2CCCC2)c1	-52.5
SMILES	PGC1a acetyl up
CN(c1cccc(NS(=O)(=O)c2cccs2)c1)S(C)(=O)=O	-50.7
CN(C)CCCN(C(=O)c1cc2cc([N+](=O)[O-])ccc2s1)c1nc2cc3c(cc2s1)OCCO3	-53.6
CC1(C)OC(C)(C)/C(=C\c2ccc(OCC(N)=O)cc2)C1=O	-45.8
S=c1sc2c(Cl)ncnc2n1-c1ccccc1	-64.0
CC(C)(C)NC(=O)C(=O)NNC(=O)c1cccc([N+](=O)[O-])c1	-56.9
Cc1ccccc1S(=O)(=O)NCC[C@@H]1CC[C@@H](NC(=O)C2CCOCC2)[C@H](CO)O1	-58.1
O=C(Nc1ccc([N+](=O)[O-])cn1)c1ccc(Br)o1	-43.0
CC(C)(C)Cc1nnc(NS(=O)(=O)c2ccc(F)cc2)s1	-43.4
Cc1ccc(S(=O)(=O)N2CCCCC2C(=O)O)cc1 (configuration not stated)	-40.8
CCOc1cc(/C=C2\CN(C)C/C(=C\c3ccc(O)c(OCC)c3)C2=O)ccc1O	-53.2
CO[C@@H]1CN(C)C(=O)c2ccc(NC(C)=O)cc2OC[C@@H](C)N(C(=O)Cc2cccnc2)C[C@@H]1C	-46.9
Cc1cc(O)c(N=Nc2ccc(C(=O)O)cc2)cc1C	-50.1
CC(c1n[nH]c(=S)n1Cc1ccccc1)N(C)C (configuration not stated)	-50.4
COc1ccc(COc2cc(-c3cccc(OC)c3)nc3ccc(NC(=O)c4cccnc4)cc23)cc1	53.0*
Cc1cc(C)nc(SCC(=O)OCN2C(=O)c3ccccc3C2=O)n1	67.1*
CC/C(=C(\c1ccc(O)cc1)c1ccc(OCCN(C)C)cc1)c1ccccc1	62.5*
CN(C)Cc1csc(NC(=O)Nc2ccccc2-c2ccccc2)n1	51.7*
Cc1ccc(Cn2ncc(Cl)c(Cl)c2=O)cc1	111.8*

High-throughput results as filed in PubChem.
